Experimental data gathered from unrelated publications.
Protocols differ between the studies behind these lines.
Target: Dual specificity tyrosine-phosphorylation-regulated kinase 2 (DYRK2, Homo sapiens, UniProt Q92630)
Effect on: enzyme activity
Mode: inhibitor
Sequence (Q92630 1-601, as in one of the studies): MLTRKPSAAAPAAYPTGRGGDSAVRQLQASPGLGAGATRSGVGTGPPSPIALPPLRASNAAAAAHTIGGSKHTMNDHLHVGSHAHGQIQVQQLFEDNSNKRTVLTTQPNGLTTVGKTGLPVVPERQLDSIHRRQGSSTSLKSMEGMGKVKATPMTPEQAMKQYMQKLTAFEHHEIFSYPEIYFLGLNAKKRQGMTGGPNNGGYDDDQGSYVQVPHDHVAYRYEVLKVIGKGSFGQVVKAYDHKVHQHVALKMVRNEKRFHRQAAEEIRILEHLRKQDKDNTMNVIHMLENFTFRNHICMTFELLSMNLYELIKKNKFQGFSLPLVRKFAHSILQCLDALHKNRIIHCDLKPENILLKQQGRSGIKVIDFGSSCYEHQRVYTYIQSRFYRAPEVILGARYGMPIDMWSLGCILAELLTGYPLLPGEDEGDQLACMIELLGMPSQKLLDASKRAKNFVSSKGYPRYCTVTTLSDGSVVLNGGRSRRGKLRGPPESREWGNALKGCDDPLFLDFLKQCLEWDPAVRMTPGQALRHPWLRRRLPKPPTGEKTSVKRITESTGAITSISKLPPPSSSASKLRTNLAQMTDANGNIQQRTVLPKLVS

FC(F)c1nc2ccccc2n1-c1nc(N2CCOCC2)nc(N2CCOCC2)n1  remaining activity (10 µM): 93%
CC(C)(C)c1nc2c(s1)c1nc(N)ncc1c1ccc(NS(=O)(=O)c3c(F)cccc3F)c(F)c12  remaining activity (radiometric; 1 µM): 94%
Nc1nc(NC2CCCCC2)sc1C(=O)c1ccccc1  remaining activity (10 µM): 39%
COc1cc(Nc2cnc(C#N)c(O[C@H](C)CN(C)C)n2)ncc1-c1cnn(C)c1  remaining activity (radiometric; 1 µM): 100%
Cc1cnc(NC2CCOCC2)nc1-n1cnc(C(=O)NC(CN)c2cc(F)cc(Cl)c2)c1 (stereo not drawn)  remaining activity (radiometric; 1 µM): 30%
Oc1cccc(-c2nc(N3CCOCC3)c3oc4ncccc4c3n2)c1  remaining activity (10 µM): 83%
COc1cccc(CCNc2nc3cc(C(=O)O)ccc3c3cnccc23)c1  remaining activity (radiometric; 1 µM): 19%
O=C(Nc1cnn(-c2csc(C(=O)NC3COC3)c2)c1)Nc1c(F)cccc1Cl  remaining activity (5 µM): 93.6%
O=C(O)c1ccc2c(c1)nc(Nc1ccc(Cl)cc1)c1ccncc12  remaining activity (radiometric; 1 µM): 11%
Nc1nc(Nc2ccccc2)sc1C(=O)c1c(F)cccc1F  remaining activity (10 µM): 79%
O=C(O)c1ccc2c(c1)nc(NCCc1cccc(F)c1)c1ccncc12  remaining activity (radiometric; 1 µM): 17%
Cc1sc(C(=O)NC2COC2)cc1-n1cc(NC(=O)Nc2c(F)cccc2Cl)cn1  remaining activity (10 µM): 96.3%
